According to ChEMBL document CHEMBL3244257, “Effects of deuteration on locomotor activity of amphetamine” (J Med Chem, 1978):

Key:
[1] = test system: Mus musculus; experiment: Induction of spontaneous locomotor activity in Swiss-Webster albino mouse assessed as time required to show activity at 10.6 mg/kg, ip measured every 10 mins in first hour followed by every hour for 5 hrs; format: functional; conditions: route intraperitoneal
Procedure, shortened: (§1)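 Mice weighing 22–24 g, acclimated at least 2 weeks, fed and watered freely until testing, and split into groups of five, each mouse used once. Sulfate salts in normal saline given ip at 0.2 mL/10 g. Controls received saline. Activity was counted as photocell beam interruptions in six-beam circular cages. Tests ran between 11:00 a.m. and 5:00 p.m.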

[2] = Acute toxicity in ip dosed Swiss-Webster mouse measured for 24 hrs; format: organism-based; conditions: in vivo
Procedure, shortened: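 Groups of mice given three intraperitoneal doses (313, 353 and 394 μM/kg), 14–22 mice per dose, observed for 24 h. LD50 in mg/kg derived from regression dose-response curves by the Litchfield and Wilcoxon method.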

[3] = Potency ratio of compound LD50 to protioamphetamine LD50 for ip dosed Swiss-Webster mouse; format: ADME, organism-based; conditions: in vivo
[4] = test system: Mus musculus; experiment: Induction of spontaneous locomotor activity in Swiss-Webster albino mouse assessed as time required to show activity at 27.2 umol/kg, ip measured every 10 mins in first hour followed by every hour for 5 hrs; format: functional; procedure, shortened: as §1
[5] = test system: Mus musculus; experiment: Induction of spontaneous locomotor activity in Swiss-Webster albino mouse assessed as total activity AUC at 10.6 mg/kg, ip; format: functional, organism-based; design: dose 10.6 mg/kg; conditions: tested as the 2H-labelled form; procedure, shortened: as §1
[6] = test system: Mus musculus; experiment: Induction of spontaneous locomotor activity in Swiss-Webster albino mouse assessed as total activity AUC at 27.2 umol/kg, ip; format: functional, organism-based; conditions: tested as the 2H-labelled form; procedure, shortened: as §1
[7] = test system: Mus musculus; experiment: Induction of spontaneous locomotor activity in Swiss-Webster albino mouse assessed as time required to show activity at 10 mg/kg, ip measured every 10 mins in first hour followed by every hour for 5 hrs; format: functional; conditions: route intraperitoneal; procedure, shortened: as §1
[8] = test system: Mus musculus; experiment: Induction of spontaneous locomotor activity in Swiss-Webster albino mouse assessed as total activity AUC at 10 mg/kg, ip; format: functional, organism-based; design: dose 10 mg/kg; procedure, shortened: as §1

| SMILES | LD50 at 24 h [2] [mg/kg] | Time [4] [min] | AUC [6] [cm2] | other results |
| --- | --- | --- | --- | --- |
| O=S(=O)(O)O.[2H]c1c([2H])c([2H])c(C([2H])([2H])C([2H])(N)C([2H])([2H])[2H])c([2H])c1[2H] (racemic) | 149 |  |  | Time [1]: 120 min; selectivity ratio [3]: 1.2 |
| O=S(=O)(O)O.[2H]c1c([2H])c([2H])c(C([2H])([2H])C(C)N)c([2H])c1[2H] (racemic) | 140 | 80 |  | selectivity ratio [3]: 1.13 |
| O=S(=O)(O)O.[2H]C([2H])([2H])C([2H])(N)C([2H])([2H])c1ccccc1 (racemic) | 143 | 100 |  | selectivity ratio [3]: 1.16 |
| O=S(=O)(O)O.[2H]C(C)(N)Cc1ccccc1 (racemic) |  | 100 |  |  |
| O=S(=O)(O)O.[2H]C(c1ccccc1)C(C)N (racemic) |  | 75 |  |  |
| O=S(=O)(O)O.[2H]C(C)(N)C([2H])([2H])c1ccccc1 (racemic) |  | 105 |  |  |
| CC(N)Cc1ccccc1 (racemic) |  |  |  | AUC [5]: 350 cm2 |
| CC(N)Cc1ccccc1 (racemic; 2) |  |  | 349 |  |
| CC(N)Cc1ccccc1 (racemic; 3) |  |  | 367 |  |
| CC(N)Cc1ccccc1 (racemic; 4) |  |  | 370 |  |
| CC(N)Cc1ccccc1 (racemic; 5) |  |  | 355 |  |
| CC(N)Cc1ccccc1 (racemic; 6) |  |  | 374 |  |
| C[C@H](N)Cc1ccccc1.C[C@H](N)Cc1ccccc1.O=S(=O)(O)O [DEXTROAMPHETAMINE SULFATE] | 123 |  |  | Time [7]: 70 min; AUC [8]: 350 cm2 |
